Data set [1] can be described thus: Bioavailability in mouse. In kind it is ADME, organism-based. The settings on record: in vivo.
Data set [2] can be described thus: Intrinsic clearance in mouse liver microsome. In kind it is ADME. The settings on record: liver microsomes. In a few lines:
(§1)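 Compounds incubated in vitro with human or mouse liver microsomes; parent and metabolite followed over roughly 30 min incubation; intrinsic clearance expressed as µl/min/mg.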
(Liver microsomes are a subcellular fraction often used to study metabolism.)

For data set [3], the system named is Helicobacter pylori. Put plainly: Antibacterial activity against hefC-deficient Helicobacter pylori by NCCLS method. In kind it is functional. In a few lines:
(§2)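 H. pylori MICs determined following NCCLS guidelines; values carry a twofold variance.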

Data set [4] in a line: Bioavailability in mouse at 40 mg/kg, po. In kind it is ADME, organism-based. Conditions: in vivo.
In a further data set the target is T1, Glutamate racemase (Helicobacter pylori (strain ATCC 700392 / 26695) (Campylobacterpylori), UniProt P56068).
T1 sequence (P56068 whole entry): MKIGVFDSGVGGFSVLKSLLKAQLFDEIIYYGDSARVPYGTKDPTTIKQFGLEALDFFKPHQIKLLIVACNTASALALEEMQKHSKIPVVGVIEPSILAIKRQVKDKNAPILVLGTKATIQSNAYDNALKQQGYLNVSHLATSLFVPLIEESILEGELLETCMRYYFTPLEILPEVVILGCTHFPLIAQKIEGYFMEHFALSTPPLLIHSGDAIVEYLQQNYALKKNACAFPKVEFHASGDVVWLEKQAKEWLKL
Put plainly: Inhibition of Helicobacter pylori MurI.

Data set [5] relates to Helicobacter pylori. Put plainly: Antibacterial activity against wild type Helicobacter pylori by NCCLS method. In kind it is functional. In a few lines: as §2
A short description of data set [6]: Intrinsic clearance in human liver microsome. In kind it is ADME. Conditions: liver microsomes. The procedure, abridged:
as §1

A short description of data set [7]: Aqueous solubility of compound. In kind it is physicochemical. The settings on record: buffer.
A short description of data set [8]: Equilibrium solubility of compound. In kind it is physicochemical.
For another data set, the system named is Mus musculus. Put plainly: Plasma concentration in mouse at 40 mg/kg, po. In kind it is ADME, organism-based. The arrangement: dose 40 mg/kg, route oral. The settings on record: in vivo.

Results on 18 compounds are retold here after ChEMBL document CHEMBL1155910, “Design of Helicobacter pylori glutamate racemase inhibitors as selective antibacterial agents: a novel pro-drug approach to increase exposure” (Bioorg Med Chem Lett, 2008).

Usually bioavailability stands for the share of a dose that reaches the circulation, judged against a reference dose that is usually intravenous. As usually defined, the microsomal CLint is the capacity of the preparation to metabolise the compound, expressed as a volume cleared per time. The MIC is the lowest concentration that inhibits growth of the organism. By IC50 is commonly meant the concentration that gives 50% inhibition. A higher IC50 goes with weaker potency. As usually defined, the solubility is the dissolved amount per volume that the medium holds. A higher solubility goes with a readily soluble substance. For orientation: thermodynamic solubility means solubility found after equilibrating the solid with the medium.

Molecules are shown by their SMILES. Converted amounts (≈) assume the structure as drawn.

On to `Cn1cc(C#N)cc1-c1c2c(=O)n(C)c(=O)n(CC3CC3)c2nn1Cc1ccnc2ccc(Cl)cc12`, for which the bioavailability in data set [1] is under 10%; in data set [4], 7.5%. Besides, the intrinsic metabolic clearance (microsomal CLint) in data set [2] was 50 µL/min/mg; in [6] it was under 14 µL/min/mg. The results for the MIC with Helicobacter pylori [3] and in the data set on Helicobacter pylori [5] were 0.25 µg/mL (≈ 0.5 µM) and 0.5 µg/mL (≈ 1 µM), respectively. Also, on Glutamate racemase, the IC50 worked out at 26 nM. Moreover, the solubility in data set [7] was under 0.4 µM.
For `Cn1cc(S(N)(=O)=O)nc1-c1c2c(=O)n(C)c(=O)n(CC3CC3)c2nn1Cc1c[nH]c2ccc(Cl)cc12`, the intrinsic clearance (microsomal CLint) in data set [2] is over 100 µL/min/mg; in data set [6], 56 µL/min/mg. In addition, the MIC is 0.5 µg/mL (≈ 0.921 µM) against Helicobacter pylori [3] and over 32 µg/mL against Helicobacter pylori [5]. On Glutamate racemase, this compound displayed an IC50 of 38 nM.
Taken in the same sequence, the figures for `Cn1cc(S(C)(=O)=O)nc1-c1c2c(=O)n(C)c(=O)n(CC3CC3)c2nn1Cc1ccnc2ccc(Cl)cc12` were 56 µL/min/mg, 23 µL/min/mg, 4 µg/mL (≈ 7.22 µM), 16 µg/mL (≈ 28.9 µM) and 160 nM.
Taken in the same sequence, the figures for `Cc1oc(S(C)(=O)=O)cc1-c1c2c(=O)n(C)c(=O)n(CC3CC3)c2nn1Cc1cn(C)c2ccc(Cl)cc12` were over 100 µL/min/mg, over 100 µL/min/mg, 0.5 µg/mL (≈ 0.899 µM), 1 µg/mL (≈ 1.8 µM) and 57 nM.
The matching figures for `CNS(=O)(=O)c1cc(-c2c3c(=O)n(C)c(=O)n(CC4CC4)c3nn2Cc2c[nH]c3ccc(Cl)cc23)n(C)c1`: over 100 µL/min/mg, over 100 µL/min/mg, 0.5 µg/mL (≈ 0.899 µM), 16 µg/mL (≈ 28.8 µM) and 27 nM.
`CONS(=O)(=O)c1cc(-c2c3c(=O)n(C)c(=O)n(CC4CC4)c3nn2Cc2ccnc3ccc(Cl)cc23)n(C)c1`: the MIC came out at 4 µg/mL (≈ 6.85 µM) in the data set with Helicobacter pylori [3] and 16 µg/mL (≈ 27.4 µM) in the data set with Helicobacter pylori [5]. In addition, the IC50 on Glutamate racemase amounted to 55 nM.
Taken in the same sequence, the figures for `CONS(=O)(=O)c1cc(-c2c3c(=O)n(C)c(=O)n(CC4CC4)c3nn2Cc2c[nH]c3ccc(Cl)cc23)n(C)c1` were 8 µg/mL (≈ 14 µM), 8 µg/mL (≈ 14 µM) and 36 nM.
On to `Cn1c(=O)c2c(-c3oc(S(C)(=O)=O)cc3Cl)n(Cc3ccnc4ccc(Cl)cc34)nc2n(CC2CC2)c1=O`, for which the values for the microsomal CLint in data set [2] and in data set [6] were 22 µL/min/mg and 19 µL/min/mg, respectively. Further, the MIC with Helicobacter pylori [3] and in the data set on Helicobacter pylori [5] was 4 µg/mL (≈ 6.96 µM) throughout. In addition, on Glutamate racemase, 59 nM corresponded to half-maximal inhibition (IC50).
For `Cc1oc(S(C)(=O)=O)cc1-c1c2c(=O)n(C)c(=O)n(CC3CC3)c2nn1Cc1ccnc2ccc(Cl)cc12`, the microsomal CLint in data set [2] came to 61 µL/min/mg; in data set [6] it was 22 µL/min/mg. On Glutamate racemase, this compound came in with a half-inhibitory concentration (IC50) of 51 nM. The MIC against Helicobacter pylori [5] stood at 4 µg/mL (≈ 7.22 µM).
Consider `Cn1cc([S+](C)[O-])cc1-c1c2c(=O)n(C)c(=O)n(CC3CC3)c2nn1Cc1c[nH]c2ccc(Cl)cc12` (configuration not stated), for which the microsomal CLint in data set [2] and in data set [6] was over 100 µL/min/mg in each case. For the same compound, the MIC worked out at 4 µg/mL (≈ 7.62 µM) against Helicobacter pylori [3] and 16 µg/mL (≈ 30.5 µM) against Helicobacter pylori [5]. The same compound showed an IC50 at Glutamate racemase of 23 nM.
As to `Cn1cc([S+](C)[O-])cc1-c1c2c(=O)n(C)c(=O)n(CC3CC3)c2nn1Cc1ccnc2ccc(Cl)cc12` (configuration not stated), the microsomal CLint in data set [2] and in data set [6] was over 100 µL/min/mg in each case. For the same compound, the solubility (thermodynamic) in data set [8] is 120 µM (≈ 64.4 µg/mL). Also, the MIC in the data set with Helicobacter pylori [3] stood at 0.5 µg/mL (≈ 0.931 µM); with Helicobacter pylori [5], 16 µg/mL (≈ 29.8 µM). The bioavailability in data set [4] stood at 10%. At Glutamate racemase, this compound showed an IC50 of 37 nM.
`Cn1cc(S(C)(=O)=O)cc1-c1c2c(=O)n(C)c(=O)n(CC3CC3)c2nn1Cc1ccnc2ccc(Cl)cc12`: the microsomal CLint in data set [2] is under 14 µL/min/mg; in data set [6] it was 20 µL/min/mg. The MIC against Helicobacter pylori [3] worked out at 0.5 µg/mL (≈ 0.904 µM); in the data set on Helicobacter pylori [5], 2 µg/mL (≈ 3.62 µM). In data set [4], this compound returned a bioavailability of 60%. On Glutamate racemase, this compound returned a half-maximal inhibitory concentration (IC50) of 34 nM. The Cp with Mus musculus was found to be 1200 ng/mL.
Consider `Cn1cc(S(C)(=O)=O)cc1-c1c2c(=O)n(C)c(=O)n(CC3CC3)c2nn1Cc1c[nH]c2ccc(Cl)cc12`, for which the microsomal CLint in data set [2] was 64 µL/min/mg; in data set [6], 49 µL/min/mg. The MIC is 0.5 µg/mL (≈ 0.924 µM) with Helicobacter pylori [3] and 4 µg/mL (≈ 7.39 µM) against Helicobacter pylori [5]. In addition, the IC50 on Glutamate racemase turned out to be 26 nM.
The matching figures for `Cn1cc(S(N)(=O)=O)cc1-c1c2c(=O)n(C)c(=O)n(CC3CC3)c2nn1Cc1ccnc2ccc(Cl)cc12`: under 14 µL/min/mg, 22 µL/min/mg, 0.25 µg/mL (≈ 0.451 µM), 32 µg/mL (≈ 57.8 µM) and 16 nM.
Taken in the same sequence, the figures for `Cn1cc(S(C)(=O)=O)nc1-c1c2c(=O)n(C)c(=O)n(CC3CC3)c2nn1Cc1c[nH]c2ccc(Cl)cc12` were over 100 µL/min/mg, 49 µL/min/mg, 2 µg/mL (≈ 3.69 µM), 16 µg/mL (≈ 29.5 µM) and 31 nM.
The matching figures for `Cn1c(=O)c2c(-c3ccc(S(C)(=O)=O)o3)n(Cc3ccnc4ccc(Cl)cc34)nc2n(CC2CC2)c1=O`: 14 µL/min/mg, 17 µL/min/mg, over 64 µg/mL, over 64 µg/mL and 1500 nM.
As for `CNS(=O)(=O)c1cc(-c2c3c(=O)n(C)c(=O)n(CC4CC4)c3nn2Cc2ccnc3ccc(Cl)cc23)n(C)c1`, the microsomal CLint in data set [2] and in data set [6] was over 100 µL/min/mg in each case. For the same compound, the values for the MIC against Helicobacter pylori [3] and with Helicobacter pylori [5] were 1 µg/mL (≈ 1.76 µM) and 16 µg/mL (≈ 28.2 µM), respectively. Moreover, the IC50 on Glutamate racemase is 44 nM.
Regarding `Cn1cc(S(C)(=O)=O)cc1-c1c2c(=O)n(C)c(=O)n(CC3CC3)c2nn1Cc1cn(C)c2ccc(Cl)cc12`, the results for the microsomal CLint in data set [2] and in data set [6] were 56 µL/min/mg and 23 µL/min/mg, respectively. In addition, the MIC is 4 µg/mL (≈ 7.21 µM) in the data set on Helicobacter pylori [3] and 16 µg/mL (≈ 28.8 µM) in the data set with Helicobacter pylori [5]. This compound had an IC50 at Glutamate racemase of 33 nM.
